Compound activity (PubChem)
Only some compounds are listed: those with a hit (about 4.9% of all), similar ones and a draw of the others.
HSF1 inhib = HSF1 inhibition | 0.77% of 300,000 active | AID 2098 | NIH3T3-HGL HSE-luciferase, MG132-induced, luminescence 8 h; stronger effect = lower value | activity change, negative = inhibition, % at 7.5 µM (by protocol);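 active = more than half of replicate wells show activity change below -50%, luminescence cut by over half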;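 also: luciferase reports HSF-1 transcriptional activity via heat shock element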
CHT block = human CHT choline transport inhibition; AID 488975; B-score at 10 µM; Q9GZV3; CHT-expressing cells, membrane potential dye, choline response; stronger effect = lower value; 0.86% of 310,000 active;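 active = B-score over 3 SD under the library average, and starting fluorescence ratio not unusually high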;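 also: choline stimulus applied at its EC90 after an EC20 pre-addition; B-score computed on integrated fluorescence ratio after choline addition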
Target sequence (Q9GZV3 whole entry, looked up): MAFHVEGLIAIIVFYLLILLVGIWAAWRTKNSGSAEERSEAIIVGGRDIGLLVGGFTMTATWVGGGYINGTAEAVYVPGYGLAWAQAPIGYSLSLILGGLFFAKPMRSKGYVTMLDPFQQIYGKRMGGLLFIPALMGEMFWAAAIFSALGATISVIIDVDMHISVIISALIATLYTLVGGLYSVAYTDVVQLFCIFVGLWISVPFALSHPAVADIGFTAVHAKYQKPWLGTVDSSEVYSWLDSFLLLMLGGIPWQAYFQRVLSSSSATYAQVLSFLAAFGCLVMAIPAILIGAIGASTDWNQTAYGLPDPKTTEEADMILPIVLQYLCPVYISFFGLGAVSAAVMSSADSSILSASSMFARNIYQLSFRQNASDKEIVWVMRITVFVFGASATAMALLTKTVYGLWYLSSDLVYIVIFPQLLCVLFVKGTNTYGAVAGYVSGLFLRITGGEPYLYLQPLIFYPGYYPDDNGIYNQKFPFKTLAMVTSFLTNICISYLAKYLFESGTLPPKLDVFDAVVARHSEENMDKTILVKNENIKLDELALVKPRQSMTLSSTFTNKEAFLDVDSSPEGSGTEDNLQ
CHT PAM = allosterically activates the human high affinity choline transporter | B-score at 10 µM | AID 488977 | Q9GZV3 | 0.49% of 310,000 active | CHT-expressing cells, membrane potential dye, choline EC20; stronger effect = higher value; LV-AA mutant CHT in HEK293 cells;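 active = initial fluorescence not abnormally high and integrated response B-score, plate-corrected, over 3 SD above library mean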
HSF1 activator = increases HSF-1 driven luciferase reporter signal. AID 504408. 1.7% of 300,000 active. activation, % at 9 µM. NIH3T3-HGL HSF-1 luciferase reporter, MG132, 8 h; 100% = twice DMSO control signal;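 active = mean replicate activation of at least 50% with a set share of replicates each reaching 50%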
Hep lipid drop = modulators of hepatic lipid droplet formation. AML12 mouse hepatocytes, oleate lipid droplets, BODIPY imaging. inhibition, % at 6.5 µM. 0.4% of 240,000 active;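 active = lipid droplet intensity inhibited by at least 50%, with more than 500 cells counted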
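Assay system: AML12 mouse liver cells | Compound dosing: One dose, 6.5 µM compound | Read-out basis: Droplet intensity reduction, % inhibition | Measured by: Fluorescence imaging, 20x objective, two fields per well | Schedule: Overnight treatment with compound plus oleate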
PHOSPHO1 block = inhibitors of human PHOSPHO1 phosphatase; Q8TCT1; recombinant PHOSPHO1, absorbance phosphatase assay; inhibition, % at 13.3 µM; 1.1% of 290,000 active; in the data active = inhibition above about 60%
Of the large screens only hits and unclear results are named; the others gave an inactive call; ! = not active in a repeat.

COc1ccc2cnn(CCOc3cc(C)ccc3C(C)C)c(=O)c2c1OC	none
CCN(CC)S(=O)(=O)c1ccc(N2CCOCC2)c(NC(=O)c2ccc(N3CCCC3=O)cc2)c1	none (no result: Hep lipid drop, PHOSPHO1 block)
COc1ccc2ccccc2c1C1CC(=O)N2CN(C3CCCCC3)CSC2=C1C#N (configuration not stated)	HSF1 inhib -53.7 (no result: Hep lipid drop)
COc1ccc(-c2cc(C(=O)N3CCCCCC3)no2)cc1	HSF1 activator 60
COC(=O)C1CCN(C(=O)/C=C/c2ccc(OC)cc2)CC1	none
COC(=O)Cc1ccc(NC(=O)C(c2ccccc2)c2ccccc2)cc1	none
CCN(CC)C(=O)CSc1nnc([C@H](Cc2c[nH]c3ccccc23)NC(=O)OC(C)(C)C)o1	none (no result: Hep lipid drop)
CCn1cc(C(=O)NN)c(=O)c2cc(F)c(NC3CCCCC3)cc21	HSF1 activator 66 (no result: CHT block, CHT PAM)
COc1ccc(Nc2ncc(C(=O)N3CCN(c4ccc(F)cc4)CC3)c3ccccc23)cc1	none (no result: Hep lipid drop)
O=C(Cn1nnc2ccccc21)NNC(=O)c1ccccc1	none
COc1ccc(C(=O)NNC(=S)NC(=O)/C=C/c2cccs2)cc1	PHOSPHO1 block 90
CCN(CC)S(=O)(=O)c1cccc(NC(=O)COC(=O)CCC(=O)c2cccs2)c1	PHOSPHO1 block 73.2
O=[N+]([O-])c1ccc(O)c(C=Nc2cccc3ccccc23)c1	none
COCCN(CCOC)C(=O)N1CCOCC1	none
NC(=O)c1c(NC(=O)CSc2nnc(-c3ccco3)n2-c2ccccc2)sc2c1CCC2	PHOSPHO1 block 82 (no result: Hep lipid drop)
Cc1ccc(OCC(=O)Nc2ccccc2F)cc1	HSF1 activator 56.0 (no result: Hep lipid drop, PHOSPHO1 block)
COc1cc(/C=N/NC(=O)c2cccc([N+](=O)[O-])c2)ccc1OCc1ccc(C)cc1	HSF1 activator 68.4 (no result: Hep lipid drop)
O=C(CN1C(=O)NC2(CCCC2)C1=O)NCCN1C(=O)S/C(=C\c2ccccc2F)C1=O	HSF1 activator 55 (no result: Hep lipid drop, PHOSPHO1 block)
COc1cc(/C=C(/C(=O)c2cccs2)c2nc3ccccc3[nH]2)cc(OC)c1O	HSF1 activator 351.3
Cc1nc2scc(C)n2c(=O)c1S(=O)(=O)N1CCN(c2cccc(C(F)(F)F)c2)CC1	HSF1 inhib -65.0
CCc1ccc(/C(C)=N\Nc2ccc([N+](=O)[O-])cc2)cc1	none (no result: Hep lipid drop)
C=CCNCCOc1cccc(Br)c1	none
C/C(=N\Nc1nc(N2CCCCC2)nc(N2CCOCC2)n1)c1cccs1	none
CCNc1nc(NC(C)C)nc(N(C#N)CCOc2ccccc2)n1	none
Nc1c2c(nc3ccccc13)CCCC2	CHT PAM 7.6!
Cc1[nH]c2ccccc2c1CN1CCN(c2ccccn2)CC1	HSF1 activator 81
O=C(CCN1C(=O)/C(=C/c2cccs2)SC1=S)Nc1ccccc1O	HSF1 activator 69.3
O=C(O)c1ccc[n+](Cc2ccc([N+](=O)[O-])cc2)c1	none (no result: Hep lipid drop, PHOSPHO1 block)
CCCCn1c(N)c(S(=O)(=O)c2ccc(C)cc2)c2nc3ccccc3nc21	none
Cc1ccc(NC(=O)COc2coc(CN3CCc4ccccc4C3)cc2=O)c(C)c1	none (no result: Hep lipid drop, PHOSPHO1 block)
NC(=NCCc1c[nH]c2ccccc12)NS(=O)(=O)c1ccc2ccccc2c1	none
Cc1ccc(N2CCN(S(=O)(=O)c3ccc(Cl)s3)CC2C)cc1 (configuration not stated)	none
COc1ccc(N2CCC(CNS(=O)(=O)c3cccc(C(F)(F)F)c3)C2)cc1 (configuration not stated)	PHOSPHO1 block 79
N#C/C(=C\c1ccccc1[N+](=O)[O-])C(=O)NC1CCCCC1	none
COc1ccc(-c2cc(C(=O)Nc3cc(C)ccc3O)no2)cc1	HSF1 activator 68
Oc1ccccc1CNc1ccc(OC(F)(F)F)cc1	HSF1 inhib -60
Cc1cccc(N2CCN(S(=O)(=O)c3cccc4nonc34)CC2)c1C	none
CCOc1cc(C2NN=C(c3ccccc3)S2)ccc1OCc1ccc(F)cc1 (configuration not stated)	HSF1 activator 56
COc1ccc(CC(=O)N2CCC(Nc3nc4ccccc4n3Cc3ccc(F)cc3)CC2)cc1	none
CC(C)(C)NC(=O)c1ccc2c3c(cccc13)CC2	HSF1 activator 101
CC(C)CCNC(=O)CSc1nc2ccccc2c(=O)[nH]1	HSF1 activator 55
Cc1ccc(N=Nc2ccc(O)c3ncccc23)cc1C	HSF1 inhib -51
O=C(O)c1ccccc1C(=O)N1CCN(c2cccc(Cl)c2)CC1	none
Cc1ccc(OC(=O)COc2ccccc2)c(-n2nc3ccccc3n2)c1	HSF1 activator 51
CSc1sc(C(=O)NCC2CC2)cc1S(=O)(=O)C(C)C	none
COc1ccc(-c2nc(-c3ccncc3)no2)cc1	HSF1 activator 54 (no result: PHOSPHO1 block)
CCn1c(CCc2nc3ccccc3[nH]2)n[nH]c1=S	none
CCCc1[nH]nc2c1C(c1cc(OC)ccc1F)C(C#N)=C(N)O2 (configuration not stated)	HSF1 activator 74 (no result: Hep lipid drop)
CS(=O)(=O)Nc1nc2ccccc2[nH]1	HSF1 inhib -82
O=C(CCCn1c(=S)[nH]c2cc3c(cc2c1=O)OCO3)N1CCN(c2ccc(F)cc2)CC1	PHOSPHO1 block 69 (no result: Hep lipid drop)
COc1ccccc1-n1c(C)cc(/C=C2/C(=N)N3C(=NC2=O)SN=C3S(C)(=O)=O)c1C	none
C[C@@H](NC(=O)C(=O)c1c[nH]c2ccccc12)c1ccccc1	none (no result: Hep lipid drop, PHOSPHO1 block)
S=C(N/N=C/c1ccco1)NC1CC2CCC1C2 (configuration not stated)	HSF1 activator 58 (no result: Hep lipid drop)
NC(=O)c1cc[n+](Cc2ccc([N+](=O)[O-])cc2)cc1	none
COc1ccc(-c2nc(-c3cccs3)c(-c3cccs3)[nH]2)cc1OC	none
COC(=O)CN(c1ccc(OC)c(OC)c1)S(C)(=O)=O	none
N/C(=N\OC(=O)C(c1ccccc1)c1ccccc1)c1ccccn1	HSF1 activator 72.6
c1ccc(-n2cc(CN3CCC(N4CCOCC4)CC3)c(-c3ccc4c(c3)OCO4)n2)cc1	none
COc1ccccc1C(=O)NCCC(=O)NNC(=O)c1ccccc1O	none (no result: Hep lipid drop, PHOSPHO1 block)
CCOc1ccc(OCCC(=O)OCC(=O)N2CCN(S(=O)(=O)c3ccc(Cl)cc3)CC2)cc1	HSF1 activator 87
CCOc1ccc(-c2cnc3ccccc3n2)cc1	HSF1 inhib -58
Cc1nn(CC(=O)O)c(=O)c2ccccc12	none
Cc1nc2cc(NC(=O)c3ccc(Br)s3)ccc2s1	HSF1 activator 55.7
